Screening results from PubChem.
Statin myotox sup: suppression of simvastatin myotoxicity; 0.78% of 330,000 active; rescue of ATP level, % at 7.49 µM; C2C12 myotubes + simvastatin, ATP luminescence, 48 h; scaled: DMSO 0, geranylgeraniol control 100; AID 602340;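 active = mean ATP rescue above about 67%, or every replicate alone reaching that limit, limit read from the data, passing the limit was not always enough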;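 also: myotubes were challenged with 10 µM simvastatin during compound exposure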
S100A4 MyoIIA: S100A4-myosin IIA interaction inhibition; P26447; S100A4/TAMRA-MyoIIA peptide fluorescence polarization; inhibition, % at 10.7 µM; 0.14% of 360,000 active;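 active = mean inhibition of at least 70% across replicates, with every replicate also reaching that level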
Target sequence (P26447 whole entry, looked up): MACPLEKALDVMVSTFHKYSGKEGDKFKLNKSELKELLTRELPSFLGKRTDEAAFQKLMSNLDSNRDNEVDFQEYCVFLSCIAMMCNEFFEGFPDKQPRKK
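Test system – S100A4 monomer (human) · Compound – single-point compound testing · Schedule – 5 min incubation before reading · Probe or stimulus – TAMRA-labelled myosin IIA heavy-chain peptide probe, 5 nM · Benchmarks – neutral control DMSO, positive control TFP · Medium – Calcium-containing HEPES buffer, pH 7.2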
PGC1a acetyl inh: lowers PGC1a acetylation signal in U2OS cells; AlphaScreen anti-acetyl-lysine; with virally co-expressed GCN5 acetyltransferase; inhibition, % at 15.6 µM; 0.17% of 350,000 active;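 active = every replicate shows inhibition of at least 40%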
ERAP1 HTS inh: blocks human ERAP1 aminopeptidase activity. Q9NZ08. inhibition, % at 10.7 µM. recombinant ERAP1, Leu-AMC fluorescence, 60 min. AID 652197. 0.15% of 340,000 active;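 active = mean replicate inhibition of at least 30%, or all replicates individually reaching that 30% level; inactive = mean below 30% and not every replicate reaching it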
Rtt109 HAT inh: blocks Candida albicans Rtt109/Vps75 acetyltransferase activity; purified Rtt109/Vps75, ThioGlo CoA-SH fluorescence, 4 h; Q5AAJ8; AID 540336; inhibition, % at 34.9 µM; 0.16% of 330,000 active;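 active = inhibition of at least 50% in every replicate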
Target sequence (Q5AAJ8 whole entry, looked up): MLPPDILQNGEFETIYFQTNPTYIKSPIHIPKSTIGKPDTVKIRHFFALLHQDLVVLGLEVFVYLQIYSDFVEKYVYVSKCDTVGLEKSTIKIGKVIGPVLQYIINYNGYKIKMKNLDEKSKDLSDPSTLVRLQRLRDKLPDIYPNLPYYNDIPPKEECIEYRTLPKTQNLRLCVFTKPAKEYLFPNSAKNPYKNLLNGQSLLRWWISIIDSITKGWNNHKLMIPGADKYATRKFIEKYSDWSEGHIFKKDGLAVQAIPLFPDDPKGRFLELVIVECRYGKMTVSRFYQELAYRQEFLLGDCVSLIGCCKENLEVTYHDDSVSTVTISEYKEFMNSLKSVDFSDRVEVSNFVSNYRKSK
Hits are given with their value; – = inactive; · = no result shown; ! = not confirmed by another sample. Shown are actives, neighbours in structure and some others; about 0.98% of the full set was active somewhere.

SMILES	Statin myotox sup	S100A4 MyoIIA	PGC1a acetyl inh	ERAP1 HTS inh	Rtt109 HAT inh
O=C(O)C(Cc1ccccc1)N1C(=O)/C(=C/c2cccs2)SC1=S (stereo not drawn)	·	–	–	–	55.8
C[C@@H]1CN([C@@H](C)CO)C(=O)c2c(c3ccccc3n2C)-c2ccccc2CO[C@@H]1CN(C)C(=O)Nc1ccc2c(c1)OCO2	–	–	–	–	·
CC1CC/C(=C\c2ccc3c(c2)OCO3)C(=O)/C1=C/c1ccc2c(c1)OCO2 (stereo not drawn)	206.9	·	–	·	–
CO[C@H]1CN(C)C(=O)c2ccc(NS(C)(=O)=O)cc2OC[C@H](C)N(Cc2cncnc2)C[C@@H]1C	·	–	–	–	·
O=C(Nc1ccc(C(F)(F)F)cc1)N1C[C@@H]2N[C@H](C1)C2c1ccc(/C=C/c2ccccc2)cc1 (stereo partly drawn)	·	–	73!	–	·
Cc1ccc(S(=O)(=O)N(C)C[C@H]2Oc3ccc(NS(=O)(=O)c4cccs4)cc3CC(=O)N([C@@H](C)CO)C[C@@H]2C)cc1	–	–	–	–	·
O=S(=O)(O)c1cc(O)c2cc(Nc3ccccc3)ccc2c1	–	–	–	43.4	–
C/C=C/c1cnc2c(c1)C(=O)N([C@@H](C)CO)C[C@H](C)[C@@H](CN(C)C(=O)Nc1ccc(F)cc1)O2	–	–	–	–	·
C[C@@H]1CN([C@@H](C)CO)C(=O)c2cc(NC(=O)Nc3ccc(C(F)(F)F)cc3)ccc2O[C@H]1CN(C)Cc1ccc(C(=O)Nc2ccccc2N)cc1	–	–	–	–	·
CN(CC(=O)Nc1cccc(F)c1)C(=O)Cn1c(=O)cnc2ccccc21	–	–	·	–	–
Cn1cnnc1SCC(=O)Nc1ccc(Br)cc1F	70.8	·	–	·	–
COc1ccccc1Nc1ccc2c(O)cc(S(=O)(=O)O)cc2c1	–	–	–	37.9	–
CC(C)NC(=O)Nc1ccc2c(c1)C(=O)N([C@@H](C)CO)C[C@@H](C)[C@@H](CN(C)C(=O)c1ccncc1)OCCCC[C@@H](C)O2	·	–	–	–	·
O=S(=O)(NN1CCOCC1)c1cc(Cl)cc(Cl)c1O	–	–	–	37.4	–
COc1cc(NC(=O)COc2c(C)cc(C)cc2[N+](=O)[O-])c(OC)cc1Cl	·	–	·	–	51.6
CC(=O)Nc1ccc(S(=O)(=O)NNC(=O)c2cc3c4ccccc4n(C)c3s2)cc1	193	·	–	·	–
CCC(=O)Nc1ccc2c(c1)C(=O)N(C)C[C@H](OC)[C@H](C)CN(C(=O)C1CC1)[C@@H](C)CO2	–	–	–	–	·
CCN1CCN(Cc2ccc(NC(=O)c3ccc(C)c(NC(=O)c4cncc(-c5cccs5)c4)c3)cc2C(F)(F)F)CC1	·	·	68.7	·	–
O=C(C[C@@H]1C[C@@H]2c3cc(NC(=O)CC4CC4)ccc3O[C@@H]2[C@H](CO)O1)NCCN1CCCCC1	–	–	–	–	·
COc1ccccc1NC(=O)N[C@@H]1C=C[C@H](CC(=O)N2CCC(Cc3ccccc3)CC2)O[C@@H]1CO	–	–	–	–	·
C/C(=N\OC(=O)NC(C)C)c1sc(-c2ccccc2)nc1C	·	·	–	·	–
COc1ccc(NC(=S)Nc2ccc3nsnc3c2)cc1	·	·	–	·	54.2
CC1CCN(c2ccccc2NC(=O)c2cc([N+](=O)[O-])ccc2N2CCOCC2)CC1	·	–	–	–	54
C[C@@H](CN1CCC[C@H]1CN1C(N)=NC[C@@H]1Cc1ccccc1)N1C[C@@H](Cc2ccccc2)N(CCc2ccc(Cl)c(Cl)c2)C1=N	–	·	–	·	59.2
C/C=C/c1cnc2c(c1)C(=O)N([C@@H](C)CO)C[C@@H](C)[C@H](CN(C)C(=O)Cc1ccccc1)O2	–	–	–	–	·
SMILES	Statin myotox sup	S100A4 MyoIIA	PGC1a acetyl inh	ERAP1 HTS inh	Rtt109 HAT inh
CC(C(=O)Nc1ccc(C(=O)O)c(O)c1)N1C(=O)/C(=C\c2ccco2)SC1=S (stereo not drawn)	125.8	·	–	·	–
C[C@H]1CN([C@@H](C)CO)C(=O)Cc2cc(NS(=O)(=O)c3ccc(Cl)cc3)ccc2O[C@H]1CN(C)C(=O)Nc1ccc(C(F)(F)F)cc1	–	–	–	–	·
COc1ccc(S(=O)(=O)N(Cc2cccs2)C2CCCC2)cc1	106.0	·	–	·	–
COc1cc(Br)cc(/C=C/c2ccc3cccc(O)c3n2)c1OC	–	–	·	–	–
CCn1c(C)[n+](CC)c2ccc(S(=O)(=O)NC)cc21	–	–	–	59	–
C[C@H](CO)N1C[C@H](C)[C@H](CN(C)C(=O)Nc2ccccc2)Oc2ccc(NS(C)(=O)=O)cc2C1=O	–	–	–	–	·
Cc1cccc(C(=O)Nc2cc(OCc3cccc(F)c3)c(Cl)cc2Cl)c1	113.0	–	–	–	–
O=C(C[C@@H]1CC[C@@H](NC(=O)CCN2CCCCC2)[C@@H](CO)O1)NCc1ccc(Cl)c(Cl)c1	–	–	–	–	·
C[C@H](CO)N1C[C@H](C)[C@H](CN(C)S(=O)(=O)c2cn(C)cn2)Oc2ccc(NC(=O)CCN3CCOCC3)cc2C1=O	–	–	–	–	·
COCCNC(=O)C[C@H]1C[C@H]2c3cc(NC(=O)NC4CCCCC4)ccc3O[C@H]2[C@@H](CO)O1	–	–	–	–	·
COCC#Cc1ccc2c(c1)O[C@@H](CN(C)Cc1ccc(F)cc1)[C@@H](C)CN([C@H](C)CO)S2(=O)=O	–	–	–	–	·
C=CCn1c(-c2cccnc2Cl)nc2cc(Cl)c(Cl)cc21	–	·	–	·	–
COc1ccc(NC(=O)N(C)C[C@H]2Oc3c(NS(=O)(=O)c4cccs4)cccc3C(=O)N([C@H](C)CO)C[C@@H]2C)cc1	–	–	–	–	–
COCCn1c(SC(C)C(=O)Nc2ncc(Cl)cc2Cl)nc2ccccc21 (stereo not drawn)	·	·	44	·	–
CN(C(=O)c1ccc2c(c1)OCO2)C1(C)CCS(=O)(=O)C1 (stereo not drawn)	–	–	–	–	–
C[C@H](CO)N1C[C@H](C)[C@@H](CN(C)Cc2ccccc2F)Oc2ncc(Br)cc2C1=O	–	–	64!	–	·
O=C(Cc1cn2ccsc2n1)Nc1ccccc1Oc1ccccc1	101.2	·	–	·	–
N#CC1=C(N)N(c2ccccc2)C(=O)C1	106	·	–	·	–
O=C(c1ccc(Br)cc1)C(CN1CCOCC1)c1ccccc1 (stereo not drawn)	–	–	·	–	–
Cc1ccc(CSCC(=O)N2CCOCC2)cc1	104	·	–	·	–
CC(=O)c1cccc(NC(=O)c2ccccc2-c2ccccc2C(=O)O)c1	–	–	–	–	–
NS(=O)(=O)c1ccc(CCNCC(=O)N2CCC(Cc3ccccc3)CC2)cc1	85	–	–	·	–
